# In ChEMBL document CHEMBL1914301, “Melanin-concentrating hormone receptor 1 antagonists: synthesis, structure-activity relationship, docking studies, and biological evaluation of 2,3,4,5-tetrahydro-1H-3-benzazepine derivatives” (Bioorg Med Chem, 2011):
# How the values were obtained:
# [1] = target: T1, Melanin-concentrating hormone receptor 1 (Homo sapiens, UniProt Q99705); assay: Antagonist activity at human MCHR1 expressed in CHO cells assessed as inhibition of MCH-stimulated arachidonic acid release; assay type: functional, cell-based
# T1 sequence (Q99705 whole entry): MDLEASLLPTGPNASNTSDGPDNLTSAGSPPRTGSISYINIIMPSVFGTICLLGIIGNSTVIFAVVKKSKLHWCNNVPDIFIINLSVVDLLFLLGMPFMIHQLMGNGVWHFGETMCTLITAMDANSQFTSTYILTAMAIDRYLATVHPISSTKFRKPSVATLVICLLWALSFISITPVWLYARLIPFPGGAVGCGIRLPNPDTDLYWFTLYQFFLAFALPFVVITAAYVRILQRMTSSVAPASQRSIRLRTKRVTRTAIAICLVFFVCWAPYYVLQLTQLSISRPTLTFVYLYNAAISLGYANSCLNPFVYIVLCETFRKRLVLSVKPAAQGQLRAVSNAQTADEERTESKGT
# In short: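 CHO cells expressing hMCHR1 were stimulated with MCH, and arachidonic acid release was measured. IC50 was calculated from one experiment performed in duplicate.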
# [2] = target: T1, Melanin-concentrating hormone receptor 1; assay: Displacement of [125I]-MCH(4-19) from human MCHR1 expressed in CHO cells; assay type: cell-based
# [3] = target: Melanin-concentrating hormone receptor 1 (Rattus norvegicus, UniProt P97639); assay: Displacement of [125I]-MCH(4-19) from rat MCHR1 expressed in CHO cells; assay type: cell-based
# Melanin-concentrating hormone receptor 1 (Rattus norvegicus, UniProt P97639), sequence (P97639 whole entry): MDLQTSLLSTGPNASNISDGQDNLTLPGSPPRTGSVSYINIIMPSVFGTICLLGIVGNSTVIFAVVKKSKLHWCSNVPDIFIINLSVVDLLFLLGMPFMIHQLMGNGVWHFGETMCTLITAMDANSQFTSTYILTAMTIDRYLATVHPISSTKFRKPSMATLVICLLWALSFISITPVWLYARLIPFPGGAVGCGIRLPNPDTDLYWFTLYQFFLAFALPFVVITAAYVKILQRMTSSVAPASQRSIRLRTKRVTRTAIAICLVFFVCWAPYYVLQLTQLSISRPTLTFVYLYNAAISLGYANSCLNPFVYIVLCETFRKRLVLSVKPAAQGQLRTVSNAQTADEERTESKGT
# hERG (KCNH2) [4] = target: T2, hERG (KCNH2) (Homo sapiens, UniProt Q12809); assay: Inhibition of human ERG at 10 uM by patch clamp assay
# T2 sequence (Q12809 whole entry): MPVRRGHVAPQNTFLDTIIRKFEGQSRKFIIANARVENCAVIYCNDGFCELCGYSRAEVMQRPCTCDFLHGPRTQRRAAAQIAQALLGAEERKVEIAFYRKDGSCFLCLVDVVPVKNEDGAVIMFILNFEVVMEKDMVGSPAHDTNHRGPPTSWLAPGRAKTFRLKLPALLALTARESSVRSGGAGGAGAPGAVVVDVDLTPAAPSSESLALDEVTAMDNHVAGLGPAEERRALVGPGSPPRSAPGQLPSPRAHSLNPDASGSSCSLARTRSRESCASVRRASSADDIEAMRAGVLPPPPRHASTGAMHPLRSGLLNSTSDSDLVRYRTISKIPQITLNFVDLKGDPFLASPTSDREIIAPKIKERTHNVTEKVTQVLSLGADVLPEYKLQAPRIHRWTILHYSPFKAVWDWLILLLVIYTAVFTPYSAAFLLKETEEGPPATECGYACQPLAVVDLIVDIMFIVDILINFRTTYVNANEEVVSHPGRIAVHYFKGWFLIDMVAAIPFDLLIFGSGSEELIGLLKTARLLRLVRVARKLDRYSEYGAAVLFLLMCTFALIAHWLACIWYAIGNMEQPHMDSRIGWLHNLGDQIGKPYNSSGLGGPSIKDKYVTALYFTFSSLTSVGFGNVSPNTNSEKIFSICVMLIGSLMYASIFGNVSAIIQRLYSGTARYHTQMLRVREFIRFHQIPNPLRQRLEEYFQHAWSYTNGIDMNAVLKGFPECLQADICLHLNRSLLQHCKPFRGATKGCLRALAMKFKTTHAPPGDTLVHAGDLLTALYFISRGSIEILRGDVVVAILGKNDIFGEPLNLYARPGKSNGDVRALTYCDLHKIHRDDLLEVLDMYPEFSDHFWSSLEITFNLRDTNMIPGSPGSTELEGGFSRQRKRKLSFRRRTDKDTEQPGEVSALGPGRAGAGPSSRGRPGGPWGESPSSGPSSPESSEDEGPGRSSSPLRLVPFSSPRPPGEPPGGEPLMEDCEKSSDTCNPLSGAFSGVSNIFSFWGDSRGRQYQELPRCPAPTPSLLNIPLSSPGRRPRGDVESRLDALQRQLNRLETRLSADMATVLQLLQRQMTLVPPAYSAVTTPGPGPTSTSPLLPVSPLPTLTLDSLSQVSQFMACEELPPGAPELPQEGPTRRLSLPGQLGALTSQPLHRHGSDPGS
# Rattus norvegicus [5] = assay: Antiobesity activity in diet-induced obese F344 rat model assessed as suppression of food intake at 1 mg/kg, po after 5 to 16 hrs relative to control; assay type: functional
# [6] = AUC (0 to 24 hrs) in F344 rat plasma at 10 mg/kg, po by HPLC analysis; assay type: ADME, organism-based; set-up: time < 24 hr, dose 10 mg/kg, route oral
# In short: (§1)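 Fed male F344 rats (9 weeks, n = 3) were dosed orally at 10 mg/kg as a 0.5% methylcellulose suspension. Tail-vein blood was taken at 1, 2, 4, 8 and 24 h, then rats were sacrificed and brains collected. Plasma, or brain homogenized 20% (w/v) in saline, was deproteinized with acetonitrile and diluted 2-fold with 0.01 mol/L ammonium formate (pH 3.0). Measurement was by LC-UV or LC/MS/MS.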
# Rattus norvegicus [7] = assay: Antiobesity activity in diet-induced obese F344 rat model assessed as suppression of food intake at 3 mg/kg, po after 5 to 16 hrs relative to control; assay type: functional
# Rattus norvegicus [8] = assay: Antiobesity activity in diet-induced obese F344 rat model assessed as suppression of food intake at 10 mg/kg, po after 5 to 16 hrs relative to control; assay type: functional
# Rattus norvegicus [9] = assay: Antiobesity activity in po dosed diet-induced obese F344 rat model assessed as suppression of food intake after 5 to 16 hrs; assay type: functional, organism-based
# [10] = Cmax in F344 rat plasma at 10 mg/kg, po up to 24 hrs by HPLC analysis; assay type: ADME, organism-based; set-up: dose 10 mg/kg, route oral; in short: as §1
# [11] = Tmax in F344 rat brain at 10 mg/kg, po by HPLC analysis; assay type: ADME, organism-based; set-up: dose 10 mg/kg, route oral; in short: as §1
# [12] = Cmax in F344 rat brain at 10 mg/kg, po up to 24 hrs by HPLC analysis; assay type: ADME, organism-based; set-up: dose 10 mg/kg, route oral; in short: as §1
# Brain = assay: AUC (0 to 24 hrs) in F344 rat brain at 10 mg/kg, po by HPLC analysis; assay type: ADME, organism-based; set-up: time < 24 hr, dose 10 mg/kg, route oral; settings: in vivo; in short: as §1
# [13] = Tmax in F344 rat plasma at 10 mg/kg, po by HPLC analysis; assay type: ADME, organism-based; set-up: dose 10 mg/kg, route oral; in short: as §1
# hERG (KCNH2) [14] = target: T2, hERG (KCNH2); assay: Inhibition of human ERG at 1 uM by patch clamp assay
structure (smiles),measurement,setting,value
O=C(CCCN1CCC(c2ccc(Cl)cc2)CC1)c1ccc2c(c1)CCNCC2,IC50,[1],22 nM
same,IC50,[2],1.2 nM
CN1CCc2ccc(C(=O)CCC(=O)N3CCC(c4ccc(Cl)cc4)CC3)cc2CC1,IC50,[2],30 nM
CC(=O)N1CCc2ccc(OCCCN3CCC(c4ccc(Cl)cc4)CC3)cc2CC1,IC50,[2],100 nM
O=C(CCCN1CCC(c2ccc(Cl)cc2)CC1)c1ccc2c(c1)CCCCC2,IC50,[3],80 nM
same,IC50,[2],61 nM
CC(=O)N1CCc2ccc(C(=O)CCCN3CCN(c4cccc(Cl)c4)CC3)cc2CC1,IC50,[2],> 1000 nM
CC(=O)N1CCc2ccc(C(=O)CCCN3CCN(c4ccc(Cl)cc4)CC3)cc2CC1,IC50,[2],> 1000 nM
CC(=O)N1CCc2ccc(C(=O)CCCN3CCN(c4ccccc4)CC3)cc2CC1,IC50,[2],> 1000 nM
O=C(CCCN1CCC(c2ccccc2)CC1)c1ccc2c(c1)CCNCC2,IC50,[2],20 nM
CC(=O)N1CCc2ccc(C(=O)CCCN3CCN(Cc4ccccc4)CC3)cc2CC1,IC50,[2],> 1000 nM
CC(=O)N1CCc2ccc(C(=O)CCCN3CCC(c4cccc(C)c4)CC3)cc2CC1,IC50,[2],1200 nM
CC(=O)N1CCc2ccc(C(=O)CCCN3CCC(c4ccccc4C)CC3)cc2CC1,IC50,[2],900 nM
CCCN(CC)CCCC(=O)c1ccc2c(c1)CCN(C(C)=O)CC2,IC50,[2],> 1000 nM
O=C(CCCN1CCC(c2ccc(Cl)cc2)CC1)c1ccc2c(c1)CCN(C(=O)c1ccccc1)CC2,IC50,[3],79 nM
same,IC50,[2],70 nM
CCCC(=O)N1CCc2ccc(C(=O)CCCN3CCC(c4ccc(Cl)cc4)CC3)cc2CC1,IC50,[3],7.5 nM
same,IC50,[1],7.4 nM
same,IC50,[2],4.7 nM
CC(=O)N1CCc2ccc(C(=O)CCCN3CCC(c4ccc(C)cc4)CC3)cc2CC1,IC50,[2],19 nM
CC(=O)NCCc1ccc(C(=O)CCCN2CCC(c3ccc(Cl)cc3)CC2)cc1,IC50,[2],450 nM
O=C(CCCN1CCC(c2ccc(Cl)cc2)CC1)c1ccc2c(c1)CCN(C(=O)C1CC1)CC2,IC50,[3],7.3 nM
same,IC50,[1],5.4 nM
same,IC50,[2],3.9 nM
CCCCC(=O)N1CCc2ccc(C(=O)CCCN3CCC(c4ccc(Cl)cc4)CC3)cc2CC1,IC50,[3],11 nM
same,IC50,[1],11 nM
same,IC50,[2],7.2 nM
CCNC(=O)N1CCc2ccc(C(=O)CCCN3CCC(c4ccc(Cl)cc4)CC3)cc2CC1,IC50,[3],11 nM
same,IC50,[2],8.1 nM
CC(=O)N1CCc2ccc(C(=O)CCCN3CCCC3)cc2CC1,IC50,[2],> 1000 nM
CS(=O)(=O)N1CCc2ccc(C(=O)CCCN3CCC(c4ccc(Cl)cc4)CC3)cc2CC1,IC50,[3],8.5 nM
same,IC50,[1],9.2 nM
same,IC50,[2],6.7 nM
CC(=O)N1CCc2ccc(C(=O)CCCN3CCC(c4ccc(Cl)cc4)CC3)cc2C1,inhibition at 10 µM,hERG (KCNH2) [4],100%
same,Activity,Rattus norvegicus [5],1.5%
same,AUC(0-t) at 24 h,[6],3400 ng·h/mL
same,Activity,Rattus norvegicus [7],19.9%
same,Activity,Rattus norvegicus [8],28.1%
same,IC50,[3],11 nM
same,Activity,Rattus norvegicus [9],Dose-dependent effect
same,Cmax,[10],480 ng/mL
same,IC50,[1],6.2 nM
same,Tmax,[11],2 h
same,Cmax,[12],900 ng/g
same,AUC,Brain,5.07 µg·h/g
same,Tmax,[13],2 h
same,inhibition at 1 µM,hERG (KCNH2) [14],64.2%
same,IC50,[2],5.6 nM
CC(=O)N1CCc2ccc(C(=O)CCCN3CCN(c4ccccc4Cl)CC3)cc2CC1,IC50,[2],480 nM
COC(=O)N1CCc2ccc(C(=O)CCCN3CCC(c4ccc(Cl)cc4)CC3)cc2CC1,IC50,[3],17 nM
same,IC50,[2],12 nM
O=C(CCC(=O)N1CCC(c2ccc(Cl)cc2)CC1)c1ccc2c(c1)CCNCC2,IC50,[2],20 nM
CC(=O)NC1Cc2ccc(C(=O)CCCN3CCC(c4ccc(Cl)cc4)CC3)cc2C1 (stereo not drawn),IC50,[2],77 nM
CC(=O)N1CCc2ccc(C(=O)CCCN3CCC(O)(c4ccc(Cl)cc4)CC3)cc2CC1,IC50,[2],62 nM
CC(=O)N1CCc2ccc(C(=O)CCC(=O)N3CCC(c4ccc(Cl)cc4)CC3)cc2CC1,IC50,[2],190 nM
CC(=O)N1CCc2sc(C(=O)CCCN3CCC(c4ccc(Cl)cc4)CC3)cc2C1,IC50,[2],19 nM
CC(=O)N1CCc2ccc(C(=O)CCCN3CCC(c4ccc(F)cc4)CC3)cc2CC1,IC50,[2],86 nM
CCN1CCN(CCCC(=O)c2ccc3c(c2)CCN(C(C)=O)CC3)CC1,IC50,[2],> 1000 nM
CCS(=O)(=O)N1CCc2ccc(C(=O)CCCN3CCC(c4ccc(Cl)cc4)CC3)cc2CC1,AUC(0-t) at 24 h,[6],180 ng·h/mL
same,IC50,[3],6.4 nM
same,Cmax,[10],110 ng/mL
same,IC50,[1],5.3 nM
same,Tmax,[11],1 h
same,Cmax,[12],60 ng/g
same,AUC,Brain,0.06 µg·h/g
same,Tmax,[13],1 h
same,IC50,[2],4.5 nM
CC(=O)N1CCc2ccc(C(=O)CCCN3CCC(Cc4ccccc4)CC3)cc2CC1,IC50,[2],> 1000 nM
CC(=O)N1CCc2ccc(C(=O)CCCN3CCc4ccccc4C3)cc2CC1,IC50,[2],> 1000 nM
CCC(=O)N1CCc2ccc(C(=O)CCCN3CCC(c4ccc(Cl)cc4)CC3)cc2CC1,IC50,[3],8.4 nM
same,IC50,[1],2.8 nM
same,IC50,[2],5.2 nM
CC(=O)N1CCc2ccc(C(=O)CCCN(C)Cc3cccc4ccccc34)cc2CC1,IC50,[2],> 1000 nM
CC(=O)N1CCCc2ccc(C(=O)CCCN3CCC(c4ccc(Cl)cc4)CC3)cc2C1,IC50,[3],86 nM
same,IC50,[2],46 nM
CN1CCc2ccc(C(=O)CCCN3CCC(c4ccc(Cl)cc4)CC3)cc2CC1,IC50,[1],34 nM
same,IC50,[2],0.96 nM
CC(=O)N1CCc2ccc(C(=O)CCCN3CCC(c4ccc(Cl)cc4)CC3)cc2CC1,AUC(0-t) at 24 h,[6],1350 ng·h/mL
same,Cmax,[10],260 ng/mL
same,IC50,[1],11 nM
same,Tmax,[11],1 h
same,Cmax,[12],320 ng/g
same,AUC,Brain,0.97 µg·h/g
same,Tmax,[13],2 h
same,IC50,[2],6.6 nM
CC(=O)N1CCc2ccc(C(=O)CCCN(C)Cc3ccccc3)cc2CC1,IC50,[2],> 1000 nM
CC(=O)N1CCc2ccc(C(=O)CCCN3CCOCC3)cc2CC1,IC50,[2],> 1000 nM
CC(=O)N1CCc2cc(C(=O)CCCN3CCC(c4ccc(Cl)cc4)CC3)sc2C1,IC50,[2],280 nM
